Assay results taken from ChEMBL document CHEMBL3867462, “Synthesis and in vitro antikinetoplastid activity of polyamine-hydroxybenzotriazole conjugates” (Bioorg Med Chem, 2017).

Assays:
[1] = Selectivity index, ratio of CC50 for mouse RAW 264.7 cells to IC50 for Trypanosoma brucei gambiense FeoITMAP/1893 trypomastigotes; format: functional
How it was run: (§1)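 Selectivity index is the CC50 on RAW 264.7 cells divided by the IC50 on the parasite.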

[2] = tested on: Trypanosoma brucei gambiense; assay: Antitrypanosomal against bloostream forms of Trypanosoma brucei gambiense FeoITMAP/1893 trypomastigotes after 72 hrs in the dark by resazurin assay; format: functional; conditions: FeoITMAP/1893, 72 h
How it was run: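 Bloodstream trypanosomes were seeded at 4×10⁴/mL with compound dilutions in supplemented medium containing NaHCO3, hypoxanthine, bathocuproine, thymidine and 2-mercaptoethanol. Incubation was 72 h.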

[3] = Cytotoxicity against mouse RAW264.7 cells assessed as cell growth inhibition after 72 hrs by Alamar blue dye-based assay; format: toxicity
How it was run: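 RAW 264.7 cells in DMEM with 10% heat-inactivated FBS were seeded at 5×10³ cells/well and incubated 24 h at 37 °C, 5% CO2. The medium was then replaced with fresh DMEM containing compound.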

Leishmania donovani [4] = assay: Antileishmanial against of Leishmania donovani LV9 intramacrophage amastigotes infected in mouse RAW 264.7 cells after 48 hrs by SYBR1 green-based qPCR analysis; format: functional, cell-based; conditions: LV9, RAW264.7, 48 h
[5] = Selectivity index, ratio of CC50 for mouse RAW 264.7 cells to IC50 for Leishmania donovani LV9 intramacrophage amastigotes infected in mouse RAW 264.7 cells; format: functional; how it was run: as §1
Leishmania donovani [6] = assay: Antileishmanial against of Leishmania donovani LV9 axenic amastigotes after 72 hrs by SYBR1 green-based qPCR analysis; format: functional; conditions: LV9, 72 h
How it was run: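 Axenic amastigotes were grown at 37 °C under 5% CO2, in medium at pH 5.5 containing glucose, glutamine, trypticase peptone, haemin and 20% FBS. Parasite load was read by SYBR green I fluorescence in a qPCR instrument and converted against a standard range of known parasite densities.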

[7] = Selectivity index, ratio of CC50 for mouse RAW 264.7 cells to IC50 for Leishmania donovani LV9 axenic amastigotes; format: functional; how it was run: as §1
[8] = Mixed-type inhibition of Trypanosoma brucei TryR assessed as enzyme-inhibitor complex using TS2 as substrate in presence of NADPH by Lineweaver-Burk plot analysis
How it was run: (§2)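 Recombinant T. brucei TryR activity was followed as NADPH consumption at 340 nm with TS2 concentration varied, at 0, 10 and 40 µM inhibitor. Inhibition type and inhibitor constant were derived from Lineweaver–Burk plots.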

[9] = Mixed-type inhibition of Trypanosoma brucei TryR assessed as enzyme-substrate-inhibitor complex using TS2 as substrate in presence of NADPH by Lineweaver-Burk plot analysis; how it was run: as §2
Trypanosoma brucei = assay: Inhibition of Trypanosoma brucei TryR using TS2 as substrate at 40 uM in presence of NADPH by spectrophotometric analysis
How it was run: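 Recombinant T. brucei TryR was screened with inhibitor at 40 µM in assay buffer containing 5% DMSO, at 40 or 100 µM TS2. Activity was followed as NADPH consumption at 340 nm and reported as percent inhibition against DMSO-matched controls.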

Row | Structure (SMILES) | IC50 [2] | IC50 (Leishmania donovani [4]) | IC50 (Leishmania donovani [6]) | Ki [8] | Ki [9] | inhibition (Trypanosoma brucei) | Ratio CC50/IC50 [1] | CC50 at 72 h [3] | Ratio CC50/IC50 [5] | Ratio CC50/IC50 [7]
1 | CC(C)(C)OC(=O)NCCCCN(CCCNC(=O)OC(C)(C)C)C(=O)COn1nnc2ccccc21 | 3.2 µM | 3.1 µM | 11.5 µM |  |  |  | 4 | 12.5 µM | 4 | 1
2 | N=C(N)c1ccc(OCCCCCOc2ccc(C(=N)N)cc2)cc1 [PENTAMIDINE] | 0.0021 µM |  |  |  |  |  |  | > 100 µM |  | 
3 | CC(C)(C)OC(=O)NCCCN(CCCCN(CCCNC(=O)COn1nnc2ccccc21)C(=O)OC(C)(C)C)C(=O)OC(C)(C)C | 3.5 µM | 34.7 µM | 27 µM |  |  |  | 10 | 37.4 µM | 1 | 1.4
4 | Cl.Cl.NCCCCN(CCCN)C(=O)COn1nnc2ccccc21 | 25.3 µM | 23.4 µM | > 100 µM |  |  |  | 4 | > 100 µM | 4 | 
5 | CCCCCCCCCCCCCCCCOP(=O)([O-])OCC[N+](C)(C)C [MILTEFOSINE] |  | 1.5 µM | 1.9 µM |  |  |  |  | > 100 µM |  | 
6 | CC(C)(C)OC(=O)NCCCCNC(=O)COn1nnc2ccccc21 | > 100 µM | > 100 µM | > 100 µM |  |  |  |  | > 100 µM |  | 
7 | Cl.Cl.NCCCCNCCCNC(=O)COn1nnc2ccccc21 | 72 µM | > 100 µM | > 100 µM | 6.7 µM | 16.8 µM | 80% | 1 | > 100 µM |  | 1.5

Now from value to compound, other results behind:

Row | IC50 [2] | IC50 (Leishmania donovani [4]) | IC50 (Leishmania donovani [6]) | Ki [8] | Ki [9] | inhibition (Trypanosoma brucei) | Structure (SMILES) | Ratio CC50/IC50 [1] | CC50 at 72 h [3] | Ratio CC50/IC50 [5] | Ratio CC50/IC50 [7]
8 | 13.8 µM | 38.6 µM | 10.9 µM |  |  |  | Cl.Cl.Cl.NCCCNCCCCNCCCNC(=O)COn1nnc2ccccc21 | 7 | > 100 µM | 3 | 9
9 | 38.7 µM | > 100 µM | > 100 µM |  |  |  | Cl.Cl.NCCCNCCCCNC(=O)COn1nnc2ccccc21 | 3 | > 100 µM |  | 9
10 | 3.3 µM | > 100 µM | 8.3 µM |  |  |  | NCCCCNCCCN [SPERMIDINE] | 29 | > 100 µM |  | 12
11 | > 100 µM | > 100 µM | > 100 µM |  |  |  | O=C(O)COn1nnc2ccccc21 |  | > 100 µM |  | 
12 | 2 µM | 41.4 µM | > 100 µM |  |  |  | CC(C)(C)OC(=O)NCCCN(CCCCNC(=O)COn1nnc2ccccc21)C(=O)OC(C)(C)C | 50 | > 100 µM | 2 | 
13 | 9.5 µM | > 100 µM | > 100 µM |  |  |  | Cl.NCCCCNC(=O)COn1nnc2ccccc21 | 11 | > 100 µM |  | 
14 | 1.2 µM | 67.8 µM | 60.5 µM |  |  |  | CC(C)(C)OC(=O)NCCCCN(CCCNC(=O)COn1nnc2ccccc21)C(=O)OC(C)(C)C | 85 | > 100 µM | 1 | 1.6
15 | 28.8 µM | 56.7 µM | > 100 µM |  |  |  | CC(C)(C)OC(=O)NCCCNC(=O)COn1nnc2ccccc21 | 3 | > 100 µM | 2 | 
16 | > 100 µM | 29.5 µM | > 100 µM |  |  |  | Cl.NCCCNC(=O)COn1nnc2ccccc21 |  | > 100 µM | 3 | 
